Source: ChEMBL document CHEMBL1128176 (J Med Chem, 1995)

Tests used:
Leukotriene B4 receptor [1] = molecular target: T1, Leukotriene B4 receptor (Homo sapiens, UniProt Q9NPC1+Q15722); test: Inhibition of LTB4 induced expression of human neutrophil integrin CD11b/CD18.; assay type: functional
Procedure, shortened: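 Human neutrophils stimulated with LTB4; test agents, mostly as sodium salts, dissolved in dilute sodium bicarbonate vehicle. Integrin CD11b/CD18 surface expression read by flow cytometry. IC50 derived from inhibition of LTB4-induced up-regulation. Where SEM is given, the value is the mean of at least four determinations.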

[2] = molecular target: Leukotriene B4 receptor (Cavia porcellus); test: Binding affinity towards Leukotriene B4 receptor guinea pig lung membrane using [3H]LTB4 as radioligand
Leukotriene B4 receptor [3] = molecular target: T1, Leukotriene B4 receptor; test: Binding affinity towards human LTB4 receptor measured as inhibition of binding of [3H]LTB4 to isolated human neutrophils

| SMILES | IC50 (Leukotriene B4 receptor [1]) [nM] | Ki [2] [nM] | Ki (Leukotriene B4 receptor [3]) [nM] |
| --- | --- | --- | --- |
| CCc1cc(-c2ccc(F)cc2)c(O)cc1OCCCOc1ccccc1CCC(=O)O | 31 | 3.8 | 8 |
| CCCc1c(OCCCCOc2cc(O)c(-c3ccc(F)cc3)cc2CC)cccc1Oc1ccccc1C(=O)O | 5.1 | 19 | 39 |
| CCCc1c(OCCCOc2cc(O)c(-c3ccc(F)cc3)cc2CC)ccc2c1OC(C(=O)O)CC2 (stereo not drawn) | 17 | 4.4 | 3.8 |
| CCCc1c(OCCCOc2cc(O)c(-c3ccc(F)cc3)cc2CC)cccc1C(=O)c1ccccc1C(=O)O | 13 | 11 | 35 |
| CCCc1c(OCCCOc2cc(O)c(-c3ccccc3)cc2CC)ccc2c1OC(C(=O)O)CC2 (stereo not drawn) | 110 | 2.8 | 3.3 |
| CCCc1c(OCCCOc2cc(O)c(-c3ccccc3)cc2CC)cccc1Oc1cccc(F)c1C(=O)O | 3.2 | 14 | 10 |
| CCc1cc(-c2ccccc2)c(O)cc1OCCCOc1ccc2c(=O)c3ccccc3oc2c1CCC(=O)O |  | 12 | 22 |
| CCc1cc(-c2ccc(F)cc2)c(O)cc1OCCCOc1ccc2c(=O)c3ccccc3oc2c1CCC(=O)O |  | 4 | 36 |
| CCc1cc(-c2ccc(F)cc2)c(O)cc1OCCCOc1cccc(OC)c1CCC(=O)O | 64 | 6.4 | 8.3 |
| CCc1cc(-c2ccc(N(C)C)cc2)c(O)cc1OCCCCCC(C)(C)c1nn[nH]n1 |  |  | 16 |
| CCCc1c(OCCCOc2cc(O)c(-c3ccc(F)cc3)cc2CC)cccc1[S+]([O-])c1ccccc1C(=O)O (stereo not drawn) | 95 | 1.4 | 14 |
| CCc1cc(-c2ccc(F)cc2)c(O)cc1OCCCOc1cccc(Oc2ccccc2C(=O)O)c1Cc1ccccc1 | 220 | 55 | 390 |
| CCc1cc(-c2cccc(C(F)(F)F)c2)c(O)cc1OCCCCCC(C)(C)c1nn[nH]n1 |  |  | 33 |
| CCCc1c(OCCCOc2cc(O)c(-c3ccc(F)cc3)cc2CC)cccc1Oc1cccc(F)c1C(=O)O | 2.5 | 9.5 | 4.4 |
| CCCc1c(OCCCOc2cc(O)c(-c3ccccc3)cc2CC)cccc1Oc1ccccc1C(=O)O | 11 | 16 | 19 |
| CCCCc1c(OCCCOc2cc(O)c(-c3ccc(F)cc3)cc2CC)cccc1Oc1ccccc1C(=O)O | 14 | 16 | 34 |
| CCCc1c(OCCCOc2cc(O)c(-c3ccc(F)cc3)cc2CC)cccc1Oc1cc(F)ccc1C(=O)O | 2.7 | 19 | 48 |
| CCc1cc(-c2ccc(F)cc2)c(O)cc1OCCCOc1ccc2c(=O)c3cc(C(=O)O)ccc3oc2c1CCC(=O)O |  | 0.04 | 0.47 |
| CCCc1c(OCCCOc2cc(O)c(-c3ccc(F)cc3)cc2CC)cccc1Oc1ccccc1CC(=O)O | 7.8 | 8.4 | 210 |
| CCCc1cc(CC)c(OCCCCCC(C)(C)c2nn[nH]n2)cc1O |  |  | 9.3 |
| CCCc1c(OCCCOc2cc(O)c(-c3ccc(F)cc3)cc2CC)cccc1Oc1ccccc1C(=O)O [ETALOCIB] | 3.3 | 6.6 | 17 |
| CCc1cc(-c2ccc(F)cc2)c(O)cc1OCCCOc1cccc(OCCCCC(=O)O)c1CCC(=O)O | 13 |  | 2.3 |
| CCc1cc(-c2ccc(F)cc2)c(O)cc1OCCCOc1cccc(Oc2ccccc2C(=O)O)c1CC(C)C | 8.5 | 14 | 36 |
| CCc1cc(-c2ccc(F)cc2)c(O)cc1OCCCOc1cccc(OCCCCc2nnn[nH]2)c1CCC(=O)O |  |  | 2.3 |
| CCc1cc(-c2ccc(F)cc2)c(O)cc1OCCCOc1cccc(OCCCCC(=O)N(C)C)c1CCC(=O)O | 7.8 |  | 3.1 |
| CCCc1c(OCCCOc2cc(O)c(-c3ccc(F)cc3)cc2CC)cccc1Sc1ccccc1C(=O)O | 7.4 | 11 | 350 |
| CCc1cc(-c2ccc(F)cc2)c(O)cc1OCCCOc1ccccc1CCc1nnn[nH]1 |  | 15 | 15 |
| CCc1cc(-c2ccccn2)c(O)cc1OCCCCCC(C)(C)c1nn[nH]n1 |  |  | 453 |
| CCc1cc(-c2ccccc2)c(O)cc1OCCCOc1ccc2c(=O)c3cc(C(=O)O)ccc3oc2c1CCC(=O)O |  | 0.11 | 0.51 |
| CCCc1c(OCCCCCOc2cc(O)c(-c3ccc(F)cc3)cc2CC)cccc1Oc1ccccc1C(=O)O | 9.5 | 6.8 | 150 |
